Screens: PubChem, several laboratories
Rows were chosen to be rich in hits. Some 8.9% of all compounds tested hit in one or more screens of this group.
Dynein cargo inh – blocks dynein driven cargo transport along microtubules; 220,000 compounds, 0.47% hits; z-score, hits read low; 3617.4 mouse cells, GR-EGFP nuclear translocation imaging; test concentration mostly 20 µM; stimulated with dexamethasone, 1 µM; active compounds read low;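 active = plate z-score of nuclear minus cytoplasmic receptor signal below a set negative limit, without overly bright fluorescence or cell loss, cut at about -3.5 in these data, passing the limit was not always enough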;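 note: z-score of nuclear minus cytoplasmic ring GR-EGFP intensity difference per well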
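Buffer or medium: tet-free, stripped-serum medium; reagent: dexamethasone at 1.0 µM final, 30 min; incubation: 48 h induction, 1 h compound, 30 min dex at 37 °C; measured by: formaldehyde fixation, Hoechst nuclear stain, 10x automated fluorescence imaging; read-out: nuclear-to-cytoplasmic GR-EGFP distribution per well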
b-catenin transl – modulators of beta-catenin nuclear translocation; HeLa beta-catenin nuclear translocation, immunofluorescence imaging; nuclear translocation activity, % at 5 µM; 190,000 compounds, 0.3% hits;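 active = nuclear translocation activity above 50% at 5 µM, with a well cell count of 50 or more; inconclusive = wells under 50 cells across six images, flagged as toxic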;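 note: per-cell ratio of nuclear to cytoplasmic median beta-catenin stain intensity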
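System: HeLa cells, endogenous beta-catenin; compound dosing: 5 µM primary single dose, 0.1% DMSO, 0.02–20 µM confirmation series; incubation: 24 h compound exposure at 37°C, 5% CO2; signal: beta-catenin immunofluorescence imaging with DAPI; evaluation: % activation, nuclear-to-cytoplasmic median beta-catenin signal ratio per cell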
HSV replic up – HSV replication enhancement; maximum fold increase; 220,000 compounds, 0.005% hits; HSV replication augmentation in cells, fold increase; AID 1956; in the data active = maximum fold increase above about 1.5; inconclusive = no clear call, values can overlap the other calls; tested in PC3 cells
L major viab – Leishmania major promastigote growth inhibition | Leishmania major promastigotes, resazurin fluorescence viability | inhibition, % at 10 µM | 200,000 compounds, 9% hits; in the data active = inhibition above about 50%;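 note: promastigotes grown with compound for 44 hours at 28 °C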
MT stabilize HCS – microtubule stabilization, imaging screen. AID 2205. HeLa tubulin immunostaining HCS, 24 h; share of cells brighter than vehicle mean+2SD. 200,000 compounds, 0.83% hits. % tubulin-high responders, % at 10 µM;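 active = plate Z-score above 3 for both tubulin-high and condensed-nucleus cell shares, with cell loss under 80%, at 10 µM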;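 note: anti alpha tubulin signal scored within the nucleus-defined area of each cell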
Numbers stand for hits; n = inactive; u = inconclusive; x = no result given.

SMILES | Dynein cargo inh | b-catenin transl | HSV replic up | L major viab | MT stabilize HCS
Cc1ccc(OCC(O)Cn2c3ccccc3c3ccccc32)cc1 (centres undefined) | n | n | n | n | n
CCC(c1nnc(SCC(=O)Nc2cc(Cl)ccc2C#N)n1C1CCCCC1)N(C)C (centres undefined) | n | n | n | 77 | n
COc1ccccc1N(C)S(=O)(=O)c1ccc(C(=O)OCC(=O)N2CCC2)cc1 | n | n | n | 83 | n
COc1cc(S(=O)(=O)Nc2cc(C)cc(C)c2)ccc1F | n | x | n | n | 12.4
COc1ccc(NS(=O)(=O)c2cc(OC)ccc2NC(=O)c2cc(C)oc2C)cc1 | n | n | n | n | 38
Cc1c(CN2CCC(CO)(CCOc3ccccc3)CC2)[nH]c2c(Cl)cccc12 | n | n | n | 100.1 | 28.6
CCN(CC)C(=O)CN(c1cc2c(cc1OC)oc1ccccc12)S(=O)(=O)c1ccccc1 | n | n | n | n | n
Cc1cccnc1NC(=O)/C=C/c1ccc2c(c1)OCO2 | n | n | n | n | n
Cc1ccc(NC(=S)N(CCCN2CCOCC2)Cc2cccnc2)cc1C | n | n | n | 64 | n
COc1ccc(C)cc1NC(=O)C(OC(=O)CNC(=O)c1ccc(Br)cc1)c1ccccc1 (centres undefined) | n | n | n | 52 | n
O=C(N/N=C/c1ccc(-c2ccc(S(=O)(=O)Nc3ncccn3)cc2)o1)c1cc2ccccc2cc1O | n | n | x | 73 | n
CCOC(=O)c1c(NC(C)=O)sc2c(OCCN(CC)CC)c(Br)ccc12 | n | n | n | 100 | n
CCC(=O)N1CCc2cc(Br)cc(S(=O)(=O)CCC(=O)N(CC)CC)c21 | n | n | n | n | n
CN(c1cccc(NC(=O)c2ccc(Cl)c(S(=O)(=O)Nc3ccccc3)c2)c1)S(C)(=O)=O | n | n | n | n | n
COc1ccccc1Cn1c(=S)[nH]c2cc(C(=O)NCc3cccnc3)ccc2c1=O | n | n | n | n | n
O=C1C(=O)c2ccc(-c3ccccc3)cc2-c2ccccc21 | n | n | n | 99.9 | n
CCn1nnnc1SCC(=O)Nc1nc2ccc(OC)cc2s1 | n | n | n | 86 | n
O=C(Nc1ccc(N2CCCCC2)c(Cl)c1)c1cccnc1 | n | n | n | n | n
CCN(CC)S(=O)(=O)c1cc(NC(=O)C(C)N2CCN(c3ccccn3)CC2)ccc1C (centres undefined) | n | n | n | n | n
CN(C(=O)COC(=O)c1sc2ccccc2c1Cl)C1CCCCC1 | n | n | n | n | n
Cc1c(Cl)cccc1NC(=O)CSc1nnc(C)n1-c1ccccc1 | n | n | n | n | n
CCOC(=O)N1CCN(C(=O)CSc2nnc(COc3ccc(Cl)cc3)o2)CC1 | n | n | n | n | n
Cc1ccccc1NCc1ccc(O)c2ncccc12 | n | n | n | 100 | n
N=c1c2c(-c3ccccc3)c(-c3ccccc3)n(Cc3ccco3)c2ncn1Cc1ccccc1 | n | x | n | 100.2 | n
Nc1c2c(nc3ccccc13)N(C1CCCCC1)CC2 | x | n | n | x | x
SMILES | Dynein cargo inh | b-catenin transl | HSV replic up | L major viab | MT stabilize HCS
Cc1nc(N/N=C/c2ccccc2)nc(N(C)c2ccccc2)c1[N+](=O)[O-] | n | n | n | n | n
COCC1CCCN(Cc2nc(C(c3ccccc3)c3ccccc3)no2)C1 (centres undefined) | n | n | n | n | n
COc1ccc2cc(CN(C(=O)Nc3ccccc3OC)C3CCCC3)c(=O)[nH]c2c1 | n | n | n | 53.1 | n
CN1Cc2cccc3c2C(Cc2ccccc2S3)C1 (centres undefined) | n | n | n | 57 | n
C=CCc1ccccc1OCC(O)CN(C(C)C)C(C)C (centres undefined) | n | n | n | 99.7 | n
Cc1cc(-c2ccccc2)n(-c2cc(N/N=C/c3ccccc3O)ncn2)n1 | n | 128 | n | 100 | n
CCC(C)c1ccc(OCCN2CCCC2)cc1 (centres undefined) | n | x | n | 96.2 | n
Cc1ccc(SC(C)C(=O)NC(N)=O)c(C)c1 (centres undefined) | n | n | n | n | n
COCCCNC(=S)N1CCN(Cc2ccc3c(c2)OCO3)CC1 | n | n | n | n | n
Cc1nn(-c2ccccc2)c(Cl)c1/C=N/NC(=O)OC(C)(C)C | n | n | n | n | n
COCCCNC(=S)N(Cc1cccnc1)Cc1ccc(OC)c(OC)c1 | n | n | n | 89 | n
c1cc(CNc2ccc3c(c2)OCO3)ccn1 | n | n | n | n | n
COc1ccc(-c2n[nH]c3c2C(c2ccc(OC)c(OC)c2)N(c2ccccc2)C3=O)cc1 (centres undefined) | n | x | n | 97 | n
CC1CCCC(C)N1C(=C(Cl)Cl)C(=C1SCCS1)[N+](=O)[O-] (centres undefined) | n | n | n | n | n
COc1ccc(CNCCC2(C(C)C)CCOC(C)(C)C2)cc1 (centres undefined) | n | n | n | x | x
c1ccc(C(c2ccccc2)c2noc(CN3CCN(CC4CC4)CC3)n2)cc1 | n | n | n | 55.1 | n
CCOc1cccc(CNc2ccc(O)cc2)c1OCc1ccc(Cl)cc1 | n | n | n | 100 | n
Cc1ccc(Nc2cc(C)nn2-c2nc(C)cc(=O)[nH]2)cc1 | n | n | n | 100 | n
Cc1ccc(NC(=O)C(=O)Nc2ccc(C)cn2)nc1 | n | n | n | n | n
Cc1cc(C)n2nc(C(=O)Nc3ccc4c(c3)OCO4)nc2n1 | n | n | n | 67 | n
COc1ccccc1NC(=S)N1CCN(Cc2ccc3c(c2)OCO3)CC1 | n | n | n | 96.0 | n
c1ccc(COc2ccc(OCCCn3cncn3)cc2)cc1 | n | n | n | n | n
CCOC(=O)c1cc2sccc2n1CC(=O)N1CCCc2ccccc21 | n | n | n | 92 | n
Cc1ccc(-n2c(SCC(=O)N3CCCC3)nc3c(c2=O)SCC3)cc1 | n | x | x | n | n
CN(C)CCCNC(=O)c1ccc(-c2nc(-c3ccc(Cl)cc3)cs2)cc1 | n | n | n | 101 | n
SMILES | Dynein cargo inh | b-catenin transl | HSV replic up | L major viab | MT stabilize HCS
CCN(CC)S(=O)(=O)c1ccc(/C=C/C(=O)Nc2ccc(Br)cc2F)cc1 | n | n | n | 99 | n
COc1ccc(C(=O)c2ccc(N(C)C)cc2)c(OC)c1 | n | 96 | n | n | n
Cc1ccc(S(=O)(=O)N(CC(=O)N2CCN(c3ccccc3F)CC2)C2CCCCC2)cc1 | n | n | n | 97 | n
CCN(CC(O)CON=C1c2ccccc2-c2ccccc21)S(=O)(=O)c1ccc(Cl)cc1 (centres undefined) | n | n | n | 100.1 | n
O=C(CSCc1ccc(Cl)cc1)N/N=C/c1ccc(Cl)cc1Cl | n | n | n | n | n
Cc1ccc(NC(=O)NCC2CCN(Cc3cc(C)ccc3Cl)CC2)c(C)c1 | n | n | n | n | n
O=C(CN1C(=O)COc2ccc(Cl)cc21)Nc1ccc2c(c1)OCCO2 | n | n | n | n | n
COc1ccc(C/C(N)=N/OC(=O)C(c2ccccc2)c2ccccc2)cc1OC | n | n | n | 64.6 | n
COc1ccc(C2C(C#N)=C(N)Oc3cc4c(cc32)OCO4)cc1 (centres undefined) | n | x | n | 96 | n
O=C(NNc1nc2c(F)cccc2s1)c1ccc(F)cc1 | n | n | n | n | n
O=C(COc1ccc(Cl)c(Cl)c1)NN1C(=O)C2C(C1=O)C1C=CC2C12CC2 (centres undefined) | n | n | n | n | n
COc1cc(NC(=O)c2cccs2)c(C(=O)OCC(=O)NC(C)c2ccccc2)cc1OC (centres undefined) | n | n | n | n | n
O=C1CC(c2ccc(Cl)c([N+](=O)[O-])c2)c2ccc3ccccc3c2N1 (centres undefined) | n | n | n | 100 | n
O=C(Nc1ccc(CN2CCOCC2)cc1)c1ccc(-c2cccc(Cl)c2)o1 | n | n | n | 99.4 | n
